# Measurements collected from several papers.
# Lines come from different studies, so protocols differ.
# Cell line: NCI-H1299
# Read-out: cell growth or viability
Structure (SMILES),test,setting,endpoint,value
CN1C[C@H](C(=O)N[C@]2(C)O[C@@]3(O)[C@@H]4CCCN4C(=O)[C@H](Cc4ccccc4)N3C2=O)C[C@@H]2c3cccc4[nH]cc(c34)C[C@H]21,MTT,72 h,EC50,70 µM
COc1cccc(-c2ccc(/C(C)=N/O)c(O)c2Cl)c1,MTT,"30 µM, 48 h",viability,90%
CCCc1ccc(OCC(O)CNC/C=C/c2ccccc2OC)cc1 (centres unmarked),CCK-8,72 h,IC50,11.4 µM
COc1ccc(-c2ccc(/C(C)=N/O)c(O)c2Cl)cc1C,MTT,"30 µM, 48 h",viability,76%
COc1cc2c(Nc3ccc(NC(=O)c4ccccc4)cc3)ncnc2cc1OCCCN1CCOCC1,MTS,72 h,IC50,0.7 µM
COc1ccccc1OCCN1CCOC(COc2cccc3[nH]c4ccccc4c23)C1 (centres unmarked),CCK-8,72 h,IC50,> 100 µM
Cc1cc2c(cc1N1C(=O)c3cccc4c(CCCO)ccc(c34)C1=O)n(C)c(=O)n2C (racemic),resazurin,,GI50,> 10 µM
Cc1c(-c2cccc(C(F)(F)F)c2)sc2[nH]c(=O)n([C@H](C)c3cccc4ccccc34)c(=O)c12,,10 µM,inhibition,> 80%
C=C(c1ccc(C(=O)O)cc1)c1cc2c(cc1C)C(C)(C)CCC2(C)C,MTT,72 h,EC50,44 µM
COc1ccccc1C#CCNCC(O)COc1cccc2[nH]c3ccccc3c12 (centres unmarked),CCK-8,72 h,IC50,> 100 µM
C/C(=N\O)c1ccc(-c2cccc(C#N)c2)c(Cl)c1O,MTT,"30 µM, 48 h",viability,82%
